In the array DNA melting data of Ke et al. (doi:10.1101/2024.01.08.574731) one finds Tm and folding enthalpy data, which are given here for 38 sequences.

Series [1] in a line: melting temperature; fluorescence melt of hairpins on a sequencing array, two-state fit, raised by 9.35 °C to match UV melts. The following applies: sodium 0.088 M. The method in brief:
(§1)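 Melting temperature and folding enthalpy were obtained by bootstrapped two-state fitting. Fits used Cy3 fluorescence of library hairpins with annealed Cy3 and quencher oligos on a sequenced MiSeq flow cell, imaged in 50 mM Na-HEPES pH 8.0, 25 mM NaCl in 2.5 °C steps up to 60 °C and normalised to pre-quench Cy3 and control constructs. Four replicates were combined by inverse-variance weighting, and fitted temperatures were raised by 9.35 °C to match UV melts.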

A short description of series [2]: folding enthalpy; higher = less favourable; fluorescence melt of hairpins on a sequencing array, two-state fit. The following applies: sodium 0.088 M. The method in brief:
as §1

For the sequence GCGACGACGAAAGTCCGC (((..(((....)))))), in series [1], the Tm worked out at 51.4 °C. In addition, the folding enthalpy in series [2] is -24.7 kcal/mol.
The corresponding values for GCGACGCATCGC ((((....)))) are 49.8 °C and -16 kcal/mol.
For GCGACGCGAAAGCAACGC (((..((....))..))) the same measures were 54.2 °C and -16.8 kcal/mol.
As to GCGACGCGAAAGCATCGC ((((.((....)).)))), the Tm in series [1] was found to be 66.9 °C. For the same sequence, in series [2], the folding enthalpy is -43.2 kcal/mol.
The corresponding values for GCGACGCGAAAGCATTGC ((.(.((....)).).)) are 40.5 °C and -19.2 kcal/mol.
The corresponding values for GCGACGCGAAAGCGAAGC ((..(((....)))..)) are 66.2 °C and -36.5 kcal/mol.
For the sequence GCGACGCGAAAGCGCGGC ((..(((....)))..)), in series [1], the Tm was found to be 55.7 °C. Further, in series [2], the folding enthalpy is -13.1 kcal/mol.
For GCGACGCGAAAGCTTGGC ((.(.((....)).).)) the same measures were 37.2 °C and -10.3 kcal/mol.
Turning to GCGACGGCTCGC ((((....)))), the Tm in series [1] was determined as 49.5 °C. Besides, the folding enthalpy in series [2] is -13.3 kcal/mol.
The corresponding values for GCGACGGGAAACCACCGC (((..((....))..))) are 40.2 °C and -25.4 kcal/mol.
Consider GCGACGGGAAACTGTCGC (((((.(....).))))), for which the Tm in series [1] worked out at 67.6 °C. Moreover, the folding enthalpy in series [2] is -35.9 kcal/mol.
For GCGACGGTTCGC ((((....)))), in series [1], the Tm turned out to be 49.1 °C. In addition, the folding enthalpy in series [2] was -20.1 kcal/mol.
For GCGACGTTCGC ((((...)))) the same measures were 48 °C and -17.3 kcal/mol.
The corresponding values for GCGACGTTTCGC ((((....)))) are 47.8 °C and -17.9 kcal/mol.
Turning to GCGACTCCGAAAGGACGC (((..(((....)))))), in series [1], the Tm is 46.7 °C. In addition, in series [2], the folding enthalpy is -25.6 kcal/mol.
The corresponding values for GCGACTCGAAAGAGACGC (((.(((....))).))) are 62.3 °C and -48.5 kcal/mol.
For GCGACTGATCGC ((((....)))) the same measures were 46.8 °C and -21.9 kcal/mol.
For GCGACTGGAAACAATCGC ((((.((....)).)))) the same measures were 45.5 °C and -40.4 kcal/mol.
On to GCGACTGGAAACAGTCAC (.(((((....))))).), for which, in series [1], the Tm came out at 48.2 °C. Also, the folding enthalpy in series [2] was -14.4 kcal/mol.
For GCGACTTCGAAAGAACGC (((..(((....)))))) the same measures were 36.7 °C and -22.4 kcal/mol.
With GCGAGAAATCGC ((((....)))), the Tm in series [1] was determined as 52.5 °C. The folding enthalpy in series [2] was -21.5 kcal/mol.
For GCGAGAGAAATCTCGC ((((((....)))))), the Tm in series [1] worked out at 66.8 °C. In series [2], the folding enthalpy was -32.3 kcal/mol.
For GCGAGAGGAAACCCTCGC (((((.(....).))))) the same measures were 54.1 °C and -27.8 kcal/mol.
With GCGAGAGGAAACTCCCGC (((.(((....))).))), in series [1], the Tm turned out to be 48.5 °C. Further, in series [2], the folding enthalpy is -35.5 kcal/mol.
For GCGAGAGGAAACTCTTGC ((.((((....)))).)) the same measures were 50 °C and -37 kcal/mol.
GCGAGAGTTCGC ((((....)))): the Tm in series [1] was found to be 47.5 °C. In series [2], the folding enthalpy was -16.3 kcal/mol.
The corresponding values for GCGAGATATCGC ((((....)))) are 56.9 °C and -24.3 kcal/mol.
The corresponding values for GCGAGATCTCGC ((((....)))) are 54.1 °C and -35.4 kcal/mol.
Regarding GCGAGATTCGC ((((...)))), the Tm in series [1] was determined as 47.7 °C. In series [2], the folding enthalpy is -17.1 kcal/mol.
The corresponding values for GCGAGCCGTCGC ((((....)))) are 52.7 °C and -20 kcal/mol.
The corresponding values for GCGAGCGAAAGCTCACGC ((((((....)))..))) are 60.8 °C and -14.8 kcal/mol.
For GCGAGCGAAAGCTCCCGC ((((((....)))..))) the same measures were 42.4 °C and -11.6 kcal/mol.
For the sequence GCGAGCGAAAGCTCTCGC ((((((....)))..))), the Tm in series [1] was found to be 52.3 °C. Besides, the folding enthalpy in series [2] is -17.4 kcal/mol.
For GCGAGCGAAAGCTTACGC ((((((....)))..))) the same measures were 50.7 °C and -20.6 kcal/mol.
Turning to GCGAGCGAAAGCTTTCGC ((((((....)))..))), in series [1], the Tm is 50.3 °C. Moreover, in series [2], the folding enthalpy is -13.2 kcal/mol.
For GCGAGCGCGAAAGCGCGC (((..(((....)))))) the same measures were 59.9 °C and -7.4 kcal/mol.
The corresponding values for GCGAGCTGTCGC ((((....)))) are 48.8 °C and -17.8 kcal/mol.
For GCGAGCTTTCGC ((((....)))) the same measures were 50.5 °C and -19.3 kcal/mol.
